Compound activity as filed in PubChem BioAssay.
FXIa inh 1536: blocks human coagulation factor XIa protease activity | P03951 | purified FXIa, Boc-Glu-Ala-Arg-AMC fluorogenic substrate | inhibition, % at 5 µM | 0.14% of 220,000 active;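 active = inhibition of at least 40%; inactive = inhibition below 40%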;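 note: fluorescence of freed AMC excited at 355 nm; 0% = enzyme without compound and 100% = no enzyme blank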
PGE2 EP2 inh: inhibitors of human EP2 prostaglandin E2 receptor; 0.52% of 260,000 active; AID 1422; C6 glioma cells expressing human EP2, cAMP TR-FRET; cells stimulated with saturating PGE2; P43116; inhibition, % at 25 µM;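 active = percent inhibition above 40 after rounding to a whole number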;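 note: rat C6 glioma host cells with rolipram phosphodiesterase inhibitor present; the protocol text gives 20 µM as final concentration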
Target sequence (P43116 whole entry, looked up): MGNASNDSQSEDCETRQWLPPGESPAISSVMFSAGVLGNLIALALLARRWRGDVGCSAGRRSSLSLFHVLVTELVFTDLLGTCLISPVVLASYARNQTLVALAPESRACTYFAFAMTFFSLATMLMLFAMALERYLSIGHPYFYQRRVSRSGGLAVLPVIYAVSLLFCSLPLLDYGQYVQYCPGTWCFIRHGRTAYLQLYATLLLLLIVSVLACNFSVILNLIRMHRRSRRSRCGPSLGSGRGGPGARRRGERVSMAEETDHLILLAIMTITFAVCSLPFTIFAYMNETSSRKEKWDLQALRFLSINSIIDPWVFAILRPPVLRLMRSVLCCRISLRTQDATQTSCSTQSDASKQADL
FXIIa inh: inhibitors of human coagulation factor XIIa. P00748. purified FXIIa, Boc-QGR-AMC fluorogenic substrate, 2 h. AID 800. 0.3% of 220,000 active. inhibition, % at 5 µM; in the data active = inhibition above about 40%;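 note: 0% = enzyme with no compound and 100% = blank without enzyme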
hK5 inh: inhibitors of human kallikrein 5; AID 873; recombinant hK5, fluorogenic AMC substrate cleavage; Q9Y337; inhibition, % at 5 µM; 0.59% of 210,000 active;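 active = inhibition of 40% or more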;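 note: 0% = enzyme controls without compound and 100% = no-enzyme blanks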
Target sequence (Q9Y337 67-293 limits assumed): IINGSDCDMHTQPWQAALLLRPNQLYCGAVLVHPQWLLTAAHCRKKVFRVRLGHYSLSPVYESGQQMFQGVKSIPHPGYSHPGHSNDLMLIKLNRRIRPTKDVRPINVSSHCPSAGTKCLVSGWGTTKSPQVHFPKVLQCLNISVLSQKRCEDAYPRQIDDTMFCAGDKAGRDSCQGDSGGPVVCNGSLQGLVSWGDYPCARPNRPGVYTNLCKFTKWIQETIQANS
EP2 mod: modulates human prostaglandin E2 receptor EP2 signaling. EP2-expressing cells, cAMP HTRF FRET, PGE2 co-stimulation. 0.83% of 260,000 active. induction, % at 25 µM. AID 940. P43116;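 active = compounds whose cAMP rise, as percent of the full-agonist control response, exceeds 60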;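 note: rat C6 glioma line stably carrying human EP2 under a CMV promoter; the protocol text gives 20 µM as final concentration; 100% = response of wells given 1 µM PGE2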
thrombin 1536: blocks human thrombin protease activity; 0.26% of 220,000 active; P00734; alpha-thrombin, Boc-VPR-AMC fluorogenic substrate cleavage; inhibition, % at 5 µM;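 active = inhibition at or above 40%; inactive = inhibition below 40%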;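 note: 0% = enzyme with no compound and 100% = wells without enzyme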
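System: human alpha-thrombin protein; Compound dosing: one concentration per compound, 5 µM, with 0.2% DMSO; Timing: reaction at room temperature; Technique: AMC fluorescence, 355/460 nm; Controls: enzyme without compound as high, wells lacking enzyme as low.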
Active calls of the source: *; · = not tested or not shown; ! = not confirmed by another sample. In the library only some 2.1% were active in any assay of this set; here they are far more common.

SMILES	FXIa inh 1536	PGE2 EP2 inh	FXIIa inh	hK5 inh	EP2 mod	thrombin 1536
Cc1cc(C(=O)OCC(=O)N2CC(=O)Nc3ccccc32)c(C)n1-c1ccc(F)cc1	5.7	7.1	3.8	9.4	18.1	-10.4
O=C(CSc1ccc(-c2nc3ccccc3[nH]2)cn1)Nc1ccccc1-c1ccccc1	·	12.4	·	·	-47.2	·
c1ccc(CN2COc3c(ccc4c5c(ccc34)CN(Cc3ccccc3)CO5)C2)cc1	·	41.6*	·	·	12.9	·
Cc1cc(-c2cccs2)c2c(n1)sc1c(=O)[nH]c(=O)[nH]c12	2.8	47.0*	17.8	-22.6	31.1	4.4
CC(=O)Oc1c(/C=C(\C#N)C(N)=O)[nH]c2ccccc12	7.5	94.9*	33.6	-6.3	-100.5	8.5
CCCn1c(=O)c(C(=O)NCCO)c(O)c2ccccc21	·	14.0	·	·	24.7	·
Cc1ccccc1-n1ncc2c(SCC(=O)N3c4ccccc4CC3C)ncnc21 (stereo unspecified)	19.6	4.0	26.0	31.7	-26.5	40.7*
C=CS(=O)(=O)c1ccc(Oc2ccc(S(=O)(=O)C=C)cc2)cc1	3.0	72.1*	8.9	-12.1	-61.1	-0.1
O=C1c2ccccc2N[C@H](c2cc(Cl)cc(Cl)c2O)N1CCc1ccccn1	·	55.0*	·	·	8.2	·
O=C(O)c1ccccc1-c1ccccc1C(=O)Nc1ccc2c(c1)Cc1cc(F)ccc1-2	·	43.3*	·	·	6.8	·
COC(=O)CSc1cc(SCC(=O)OC)c(C#N)c(SCC(=O)OC)c1	-1.2	54.9*	5.7	-7.2	6.7	3.1
O=C(c1ccccc1)c1ccccc1N1C(=O)C=CC1=O	2.7	44.8*	10.0	-0.4	-48.6	-2.1
Fc1cc(F)c2nc(N3CCCC3)sc2c1	32.0	15.0	102.6*	36.0	-66.6	0.9
CN1CCN(CC(=O)N2CCn3c4c(c5cc(C6CCCCC6)ccc53)CCCC42)CC1 (stereo unspecified)	17.9	91.4*	16.1	-1.1	-34.1	-4.7
O=C(N[C@H](C(=O)O)c1ccccc1)C1CCC(Cn2nnc3ccccc3c2=O)CC1 (stereo partly specified)	27.9	8.9	43.4*	18.1	5.9	10.2
Cc1cc(C)c2[nH]c(=O)c(CN(CCCO)Cc3nnnn3CC3CCCO3)cc2c1 (stereo unspecified)	·	9.4	·	·	-14.7	·
COc1ccc2cc(CN(Cc3ccccc3)Cc3nnnn3C3CCCCC3)c(=O)[nH]c2c1	·	5.8	·	·	75.3*	·
COc1ccc2[nH]c(=O)c(C(c3nnnn3C3CCCCC3)N3CCOCC3)cc2c1 (stereo unspecified)	·	16.8	·	·	6.4	·
COC(=O)c1cc2c(C)c(C)c3ccccn3c-2c1C(=O)OC	6.8	24.6	-3.3	-13.0	-6.9	-2.1
Cn1ccnc1C1(O)COC2(CCN(C(=O)c3ccc(-c4ccc(F)cc4)o3)CC2)C1 (stereo unspecified)	·	·	·	·	-28.6	·
CC12CN3CC(C)(CN(C1)C3c1ccc(Br)cc1)C2=O (stereo unspecified)	-2.7	17.1	10.8	68.3*	12.5	7.1
N#Cc1c2n(c3c(=O)n(Cc4ccc(Cl)cc4)cnc13)CCCCC2	-3.1	16.7	18.4	-6.0	15.7	7.0
Cc1ccc(/C=C/C(=O)NC(=S)Nc2ccc(S(=O)(=O)Nc3cc(C)on3)cc2)cc1	·	83.0*	·	·	-111.3	·
CCN(CC)C(=O)Cn1ncc2c3sc(C)cc3n(Cc3cccc(OC)c3)c2c1=O	·	·	·	·	-0.4	·
CN(C)CCSc1nc(-c2ccccc2)nc2c1COC(C)(C)C2	-9.2	3.1	-8.5	-16.2	6.4	-9.8
SMILES	FXIa inh 1536	PGE2 EP2 inh	FXIIa inh	hK5 inh	EP2 mod	thrombin 1536
COc1ccc2c(c1)C(c1ccncc1)=NNC(c1ccc(Cl)cc1)=N2	·	15.6	·	·	-44.6	·
Cc1csc(N/N=C/c2ccc(O)c([N+](=O)[O-])c2)n1	5.0	2.7	28.8	-18.5	7.7	7.8
CCc1cc2ccccc2nc1SCC(=O)Nc1ccccc1Cl	·	11.7	·	·	69.0*	·
CCn1c(C)nc2cc(C(=O)N/N=C(\C)c3ccc(OC)cc3O)ccc21	42.6*	4.7	35.6	30.3	-27.2	57.8*
Cc1cccc(N(CC(=O)NCc2cccnc2)S(C)(=O)=O)c1C	·	1.8	·	·	-6.7	·
CC(=O)c1ccc(S(=O)(=O)N(Cc2ccco2)Cc2cc3c(C)cc(C)cc3[nH]c2=O)cc1	·	15.4	·	·	-107.4	·
CCOC(=O)c1cc(CC)sc1NC(=O)c1cc(OCC)c(OCC)c(OCC)c1	-4.2	5.2	9.6	-25.9	27.8	-0.9
C[C@@]12C[C@H](O)[C@@H]3[C@H](CCC4=CC(=O)CC[C@]43C)[C@H]1CC[C@H]2c1csc(N)n1	·	66.1*	·	·	-24.0	·
CCOc1ccccc1-n1c(SCC(=O)NC(C)(C)C)nnc1-c1ccncc1	·	9.9	·	·	24.1	·
Cc1nc(SCC(=O)Nc2ccccc2F)nc2c1CCCC2	·	8.1	·	·	78.6*	·
COc1ccc2c(c1)C(c1ccc([N+](=O)[O-])cc1)=NNC(c1ccco1)=N2	-2.7	14.3	7.6	42.1*	3.9	5.5
CC1=NN(C(=O)COc2ccc(C)c(C)c2)C(O)(c2ccc(Cl)cc2)C1 (stereo unspecified)	6.8	7.3	12.1	-23.9	21.1	2.0
COCCNc1cc(C)nc2cc(-c3ccc(C)cc3)nn12	2.2	9.4	8.1	9.6	62.1*	-6.6
CSc1nc(-c2ccccc2)nc2c1COC(C)(C)C2	5.0	11.8	20.8	-12.0	64.5*	4.1
CCOc1ccc2[nH]c(=O)c(CN(C(=S)NC)C3CCCCC3)cc2c1	·	10.8	·	·	-36.3	·
Cc1nc2ccc(Cl)cc2nc(C)/c1=N\O	2.2	6.4	15.2	-0.4	25.4	2.8
C#CCOc1nc(Nc2cccc([N+](=O)[O-])c2)nc(OCC#C)n1	5.2	4.7	41.0*	21.5	1.7	5.4
COC(=O)C1=CC(C(=O)c2cccs2)=NN(c2ccc(OC)cc2)C1C(=O)OC (stereo unspecified)	6.7	10.3	17.8	-12.8	63.0*	1.7
Cc1ccc(CN(C)C(=O)CC2C(=O)NCCN2CC2CCCCC2)cc1 (stereo unspecified)	-1.8	5.5	4.8	·	-25.9	1.1
CC(=O)c1cccc(S(=O)(=O)N2CCC(NC(=O)C3CCCCC3)CC2)c1	·	12.0	·	·	-3.5	·
Cc1cccc2cc(CN(Cc3ccc4c(c3)OCO4)Cc3nnnn3C3CCCCC3)c(=O)[nH]c12	·	14.5	·	·	68.0*	·
O=C(CC1CCCCC1)N1CCC[C@H]1Cn1nc(-c2ccc(F)cc2)ccc1=O	·	·	·	·	-16.7	·
CCCCCOc1ccc(C(=O)NC(C(=O)O)C(C)C)cc1 (stereo unspecified)	11.2	8.2	-0.6	41.0*	6.6	8.9
CCOC(=O)CSc1nnc(-c2cccnc2)o1	7.5	8.6	10.3	-7.0	13.3	3.3
CCn1c(CSc2ncccn2)nnc1SCC(=O)N1CCCCCC1	·	6.0	·	·	-8.2	·
